ChEMBL document CHEMBL3232705, “Discovery of isoquinolinone indole acetic acids as antagonists of chemoattractant receptor homologous molecule expressed on Th2 cells (CRTH2) for the treatment of allergic inflammatory diseases” (J Med Chem, 2014)
Values belong to the compound of their own block, whether it stands above or below them. Calls of active or inactive are those of the source. No cut-off for these calls is given here.

Assays:
[1] = molecular target: T1, Prostaglandin D2 receptor 2 (Homo sapiens, UniProt Q9Y5Y4); test: Antagonist activity at human recombinant CRTh2 expressed in CHO-K1 cells by cAMP TR FRET assay; type: functional, cell-based
T1 sequence (Q9Y5Y4 whole entry): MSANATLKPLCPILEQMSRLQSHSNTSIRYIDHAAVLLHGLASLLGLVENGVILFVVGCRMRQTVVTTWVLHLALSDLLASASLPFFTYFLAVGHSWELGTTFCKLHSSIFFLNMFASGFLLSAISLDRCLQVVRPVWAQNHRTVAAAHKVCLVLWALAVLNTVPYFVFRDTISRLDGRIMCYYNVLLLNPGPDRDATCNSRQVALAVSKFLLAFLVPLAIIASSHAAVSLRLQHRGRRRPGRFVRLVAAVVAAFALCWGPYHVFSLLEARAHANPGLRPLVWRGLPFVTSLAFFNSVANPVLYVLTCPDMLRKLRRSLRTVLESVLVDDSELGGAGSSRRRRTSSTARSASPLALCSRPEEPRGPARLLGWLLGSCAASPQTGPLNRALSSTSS

Mus musculus [2] = test: Antiallergic activity in house dust mite-induced allergic airway disease BALB/c mouse model assessed as reduction in airway inflammation at 1 mg/kg, ip qd after 17 days; type: functional, organism-based; parameters: dose 1 mg/kg
Mus musculus [3] = test: Antiallergic inflammatory activity in oxazolone induced contact hypersensitivity mouse model assessed as reduction ear swelling at 3 mg/kg, po prior to oxazolone and 7 hrs post challenge measured after 24 hrs; type: functional
Procedure, shortened: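 Mice sensitized on the shaved abdomen with 2% oxazolone in ethanol one week before challenge. Dosed orally 1 h before the left ear was challenged with 10 μL of 2% oxazolone (ethanol on the right ear as control), then redosed 7 h after challenge. Ear thickness measured by micrometer; swelling taken as 24 h post-challenge minus pre-challenge thickness. Unpaired t test.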

[4] = Clearance in dog at 2 mg/kg, iv; type: ADME, organism-based, Canis lupus familiaris; parameters: dose 2 mg/kg, route intravenous; conditions: in vivo
Procedure, shortened: (§1)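 Single intravenous dose of 2 mg/kg and single oral dose of 10 mg/kg, given separately, in rat, dog and monkey. Clearance and half-life taken from the iv arm; Cmax from the oral arm.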

[5] = Oral bioavailability in dog at 10 mg/kg; type: ADME, organism-based, Canis lupus familiaris; conditions: in vivo
[6] = Cmax in monkey at 10 mg/kg, po; type: ADME, organism-based, Macaca mulatta; parameters: dose 10 mg/kg, route oral; conditions: rhesus monkey, in vivo; procedure, shortened: as §1
[7] = Metabolic clearance in monkey hepatocytes measured per 10^6 cells; type: ADME, cell-based, Macaca mulatta, Hepatocyte; conditions: rhesus monkey, read-out: CLH
[8] = Metabolic clearance in rat hepatocytes measured per 10^6 cells; type: ADME, cell-based, Hepatocyte; conditions: read-out: CLH
[9] = Drug excretion in dog feces assessed as drug recovery at 5 mg/kg, iv measured after 24 hrs by LC-MS analysis; type: ADME, organism-based, Canis lupus familiaris; parameters: dose 5 mg/kg, route intravenous; conditions: faeces, read-out: Drug recovery
Procedure, shortened: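 Dogs given a single intravenous dose of 5 mg/kg; unchanged parent drug measured in the feces.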

[10] = Half life in monkey at 2 mg/kg, iv; type: ADME, organism-based, Macaca mulatta; parameters: dose 2 mg/kg, route intravenous; conditions: rhesus monkey, in vivo; procedure, shortened: as §1
Rattus norvegicus [11] = test: In vivo intrinsic biliary clearance in rat; type: ADME, organism-based, Bile
[12] = Volume of distribution at steady state in monkey at 2 mg/kg, iv; type: ADME, organism-based, Macaca mulatta; parameters: dose 2 mg/kg, route intravenous; conditions: rhesus monkey, in vivo, read-out: Vdss
[13] = Cmax in dog at 10 mg/kg, po; type: ADME, organism-based, Canis lupus familiaris; parameters: dose 10 mg/kg, route oral; conditions: in vivo; procedure, shortened: as §1
[14] = Metabolic clearance in dog hepatocytes measured per 10^6 cells; type: ADME, cell-based, Canis lupus familiaris, Hepatocyte; conditions: read-out: CLH
[15] = Plasma clearance in rat at 5 mg/kg, iv measured after 24 hrs by LC-MS analysis; type: ADME, organism-based; parameters: dose 5 mg/kg, route intravenous
Procedure, shortened: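 Bile duct-cannulated rats received a single iv dose of 5 mg/kg. Average plasma clearance was determined, and parent drug was quantified in bile and urine collected over 24 h.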

[16] = Drug excretion in rat bile assessed as drug recovery at 5 mg/kg, iv measured after 24 hrs by LC-MS analysis; type: ADME, organism-based; parameters: dose 5 mg/kg, route intravenous; conditions: read-out: Drug recovery
Procedure, shortened: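 Bile duct-cannulated rats given a single iv dose of 5 mg/kg; parent drug recovered in bile and urine over 24 h.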

[17] = Volume of distribution at steady state in dog at 2 mg/kg, iv; type: ADME, organism-based, Canis lupus familiaris; parameters: dose 2 mg/kg, route intravenous; conditions: in vivo, read-out: Vdss
[18] = Clearance in monkey at 2 mg/kg, iv; type: ADME, organism-based, Macaca mulatta; parameters: dose 2 mg/kg, route intravenous; conditions: rhesus monkey, in vivo; procedure, shortened: as §1
Hepatocyte [19] = test: In vitro intrinsic biliary clearance in sandwich cultured human hepatocytes measured; type: ADME, cell-based, Bile
Procedure, shortened: (§2)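 Sandwich-cultured hepatocytes incubated with substrate at 1–50 μM (rat) or 1–10 μM (human), with and without Ca2+. Biliary excretion taken as the difference in cellular accumulation between the two conditions. Intrinsic biliary clearance calculated as amount excreted into bile divided by substrate concentration over time.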

[20] = Half life in dog at 2 mg/kg, iv; type: ADME, organism-based, Canis lupus familiaris; parameters: dose 2 mg/kg, route intravenous; conditions: in vivo; procedure, shortened: as §1
Hepatocyte [21] = test: In vitro intrinsic biliary clearance in sandwich cultured rat hepatocytes measured; type: ADME, cell-based, Bile; procedure, shortened: as §2
[22] = Oral bioavailability in monkey at 10 mg/kg; type: ADME, organism-based, Macaca mulatta; conditions: rhesus monkey, in vivo
[23] = Clearance in rat at 2 mg/kg, iv and 10 mg/kg, po; type: ADME, organism-based; conditions: in vivo
[24] = Oral bioavailability in rat at 10 mg/kg; type: ADME, organism-based; conditions: in vivo
Rattus norvegicus [25] = species on record: Rattus norvegicus; test: Clearance in rat; conditions: in vivo
Rattus norvegicus [26] = test: Oral bioavailability in rat; conditions: in vivo

- IC50 [1]: 2000 nM
Compound: COc1ccc2c(c1)c(-c1ccc(=O)n(CC(F)(F)F)c1)c(C)n2CC(=O)O

- IC50 [1]: 1000 nM
Compound: Cc1c(-c2cn(CC(F)(F)F)c(=O)c3c2CCCC3)c2cc(F)ccc2n1CC(=O)O

- IC50 [1]: 148 nM
Compound: Cc1c(-c2ccc(=O)n(CC(F)(F)F)c2)c2cc(Cl)ccc2n1CC(=O)O

- IC50 [1]: 150 nM
Compound: Cc1c(Cc2ccc(=O)n(CCCC(F)(F)F)c2)c2cc(F)ccc2n1CC(=O)O

- IC50 [1]: 11 nM
Compound: Cc1c(Cc2ccc(=O)n(CCCC(F)(F)F)n2)c2cc(F)ccc2n1CC(=O)O

Compound: C[C@@H]1C[C@H]2[C@@H]3CCC4=CC(=O)C=C[C@]4(C)[C@@]3(F)[C@@H](O)C[C@]2(C)[C@@]1(O)C(=O)CO
- inhibition (Mus musculus [2]): Active

Compound: Cc1c(-c2cn(CC(C)(C)C)c(=O)c3ccccc23)c2cc(F)ccc2n1CC(=O)O
- inhibition in vivo at 3 mg/kg (Mus musculus [3]): 47.4%

- IC50 [1]: 556 nM
Compound: Cc1c(-c2ccc(=O)n(C(C)C)c2)c2ccccc2n1CC(=O)O

- IC50 [1]: 6 nM
Compound: Cc1c(-c2ccc(=O)n(Cc3c(F)cccc3F)c2)c2cc(F)ccc2n1CC(=O)O

- IC50 [1]: 84 nM
Compound: Cc1c(-c2ccc(=O)n(CC(F)(F)F)c2)c2cc(F)ccc2n1CC(=O)O

- IC50 [1]: 0.8 nM
Compound: Cc1c(-c2ccc(=O)n(Cc3cccc(F)c3F)c2)c2cc(F)ccc2n1CC(=O)O

- clearance [4]: 20 mL/min/kg
- bioavailability [5]: 8%
- Cmax [6]: 246 ng/mL
- hepatocyte CLint [7]: < 5 µL/min/1e6 cells
- hepatocyte CLint [8]: < 5 µL/min/1e6 cells
- dose excreted at 24 h [9]: > 90%
- half-life [10]: 2.3 h
- CL (Rattus norvegicus [11]): 3.8 mL/min/kg
- Vd [12]: 0.4 L/kg
- Cmax [13]: 716 ng/mL
- hepatocyte CLint [14]: < 5 µL/min/1e6 cells
- clearance [15]: 14 mL/min/kg
- dose excreted at 24 h [16]: 27%
- Vd [17]: 0.4 L/kg
- clearance [18]: 21 mL/min/kg
- CLH (Hepatocyte [19]): < 1 µL/min/µg
- half-life [20]: 2.3 h
- CLH (Hepatocyte [21]): < 2.6 µL/min/µg
- bioavailability [22]: 12%
Compound: Cc1c(Cc2ccc(=O)n(Cc3ccc(F)cc3F)n2)c2cc(F)ccc2n1CC(=O)O

- IC50 [1]: 4 nM
- clearance [23]: 32 mL/min/kg
- bioavailability [24]: 4%
Compound: Cc1c(Cc2ccc(=O)n(Cc3ccc(F)cc3F)c2)c2cc(F)ccc2n1CC(=O)O

- IC50 [1]: 17 nM
Compound: Cc1c(-c2ccc(=O)n(Cc3ccc(F)cc3F)c2)c2cc(F)ccc2n1CC(=O)O

- IC50 [1]: 192 nM
Compound: Cc1c(-c2cn(Cc3ccccc3)c(=O)c3c2CCCC3)c2cc(F)ccc2n1CC(=O)O

- IC50 [1]: 2 nM
Compound: Cc1c(Cc2ccc(=O)n(Cc3cc(F)ccc3F)n2)c2cc(F)ccc2n1CC(=O)O

- IC50 [1]: 18 nM
Compound: Cc1c(Cc2ccc(=O)n(CC(F)(F)F)n2)c2cc(F)ccc2n1CC(=O)O

- clearance [23]: 15 mL/min/kg
- bioavailability [24]: < 10%
Compound: Cc1c(-c2ccc(=O)n(Cc3ccccc3)c2)c2cc(F)ccc2n1CC(=O)O

- IC50 [1]: 689 nM
Compound: Cc1c(-c2ccc(OCCCC(F)(F)F)nc2)c2cc(F)ccc2n1CC(=O)O

- IC50 [1]: 1120 nM
Compound: Cc1ccc2c(c1)c(-c1ccc(=O)n(CC(F)(F)F)c1)c(C)n2CC(=O)O

- IC50 [1]: 52 nM
- clearance [23]: 7 mL/min/kg
- bioavailability [24]: 20%
Compound: Cc1c(Cc2ccc(=O)n(CC(F)(F)F)c2)c2cc(F)ccc2n1CC(=O)O

- clearance (Rattus norvegicus [25]): 35 mL/min/kg
- IC50 [1]: 1 nM
- bioavailability (Rattus norvegicus [26]): < 5%
Compound: Cc1c(-c2cn(CCCC(F)(F)F)c(=O)c3ccccc23)c2cc(F)ccc2n1CC(=O)O
- inhibition in vivo at 3 mg/kg (Mus musculus [3]): 30.4%

- IC50 [1]: 21 nM
Compound: Cc1c(-c2ccc(=O)n(Cc3c(F)cccc3F)c2)c2ccccc2n1CC(=O)O

- IC50 [1]: 195 nM
Compound: Cc1c(-c2ccc(=O)n(C(C)C)c2)c2cc(Cl)ccc2n1CC(=O)O

- IC50 [1]: 14 nM
Compound: Cc1c(-c2cn(Cc3ccccc3)c(=O)c3ccccc23)c2cc(F)ccc2n1CC(=O)O

- IC50 [1]: 6 nM
Compound: Cc1c(Cc2ccc(=O)n(Cc3ccc(F)cc3)n2)c2cc(F)ccc2n1CC(=O)O

- clearance (Rattus norvegicus [25]): 20 mL/min/kg
- bioavailability (Rattus norvegicus [26]): 35%
Compound: Cc1c(-c2cn(CC(F)(F)F)c(=O)c3ccccc23)c2cc(F)ccc2n1CC(=O)O
- inhibition in vivo at 3 mg/kg (Mus musculus [3]): 32.8%

- IC50 [1]: 16 nM
Compound: Cc1c(-c2ccc(=O)n(CCCC(F)(F)F)c2)c2cc(F)ccc2n1CC(=O)O

- IC50 [1]: 70 nM
Compound: Cc1c(-c2ccc(=O)n(C(C)C)c2)c2cc(F)ccc2n1CC(=O)O

- IC50 [1]: 8 nM
Compound: Cc1c(Cc2ccc(=O)n(Cc3cccc(F)c3)n2)c2cc(F)ccc2n1CC(=O)O
